Measurements from ChEMBL document CHEMBL1136952, “Inhibition of staphyloxanthin virulence factor biosynthesis in Staphylococcus aureus: in vitro, in vivo, and crystallographic results” (J Med Chem, 2009).

How the values were obtained:
[1] = target: T1, 4,4'-diapophytoene synthase (Staphylococcus aureus, UniProt A9JQL9); assay: Inhibition of Staphylococcus aureus histidine tagged dehydrosqualene synthase expressed in Escherichia coli BL21 (DE3) cells by continuous spectrophotometric assay
T1 sequence (A9JQL9 whole entry): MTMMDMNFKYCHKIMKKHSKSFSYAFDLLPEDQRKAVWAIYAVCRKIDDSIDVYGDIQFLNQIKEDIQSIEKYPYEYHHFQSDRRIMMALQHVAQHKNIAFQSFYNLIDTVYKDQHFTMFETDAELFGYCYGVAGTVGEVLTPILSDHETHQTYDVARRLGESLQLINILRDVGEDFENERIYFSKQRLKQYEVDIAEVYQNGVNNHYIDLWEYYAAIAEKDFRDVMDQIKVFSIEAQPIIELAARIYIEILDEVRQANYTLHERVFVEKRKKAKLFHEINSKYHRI
Summary of the method: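 His-tagged CrtM purified on Ni-NTA. Compounds were preincubated with 2 μg enzyme for 30 min at 20 °C. Phosphate release was followed continuously by a coupled spectrophotometric assay. IC50 came from a dose-response fit, and Ki was derived from IC50, substrate concentration and the CrtM kinetic constant.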

Staphylococcus aureus = assay: Inhibition of staphyloxanthin biosynthesis in Staphylococcus aureus isolate Pig1 after 72 hrs by spectrophotometry; type: functional, organism-based; conditions: isolate Pig1, PIG1, 72 h
Summary of the method: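 Bacteria were grown in Todd-Hewitt broth with compound for 72 h, in duplicate. Cells were then centrifuged and washed twice in PBS. Pigment was extracted with MeOH and read by OD at 450 nm. IC50 came from a dose-response fit of the OD data.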

Squalene synthase = target: T2, Squalene synthase (Homo sapiens, UniProt P37268); assay: Inhibition of human recombinant squalene synthase expressed in Escherichia coli cells assessed as conversion of [3H]FPP to squalene by liquid scintillation
T2 sequence (P37268 whole entry): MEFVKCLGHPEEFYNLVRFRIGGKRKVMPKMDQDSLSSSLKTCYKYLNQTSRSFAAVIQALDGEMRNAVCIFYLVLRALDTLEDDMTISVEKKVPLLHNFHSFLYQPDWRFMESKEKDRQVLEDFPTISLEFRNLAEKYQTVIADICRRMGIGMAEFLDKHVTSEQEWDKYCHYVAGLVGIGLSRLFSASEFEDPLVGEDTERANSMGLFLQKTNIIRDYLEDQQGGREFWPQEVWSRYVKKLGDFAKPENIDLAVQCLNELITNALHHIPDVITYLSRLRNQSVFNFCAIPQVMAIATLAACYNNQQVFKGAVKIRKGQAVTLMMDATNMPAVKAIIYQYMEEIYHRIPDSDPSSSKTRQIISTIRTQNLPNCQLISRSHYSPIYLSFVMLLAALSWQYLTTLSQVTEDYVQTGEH

MCF7 = assay: Cytotoxicity against human MCF7 cells after 4 days by MTT assay; type: cell-based; conditions: MCF7, 96 h
Summary of the method: (§1)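 Cell lines from the National Cancer Institute, grown in RPMI-1640 with 10% FBS and 2 mM L-glutamine at 37 °C, 5% CO2. Seeded 5000 cells/well with compound half-log serially diluted (0.316 mM to 0.1 pM). Incubated 4 days. Viability read by MTT. IC50 from dose-response fit of OD data.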

NCI-H460 = assay: Cytotoxicity against human NCI-H460 cells after 4 days by MTT assay; type: cell-based; conditions: NCI-H460, 96 h; summary of the method: as §1
SF-268 = assay: Cytotoxicity against human SF268 cells after 4 days by MTT assay; type: cell-based; conditions: SF-268, 96 h; summary of the method: as §1

SMILES	Ki [1] [µM]	IC50 (Staphylococcus aureus) [µM]	IC50 (Squalene synthase) [µM]	IC50 (MCF7) [µM]	IC50 (NCI-H460) [µM]	IC50 (SF-268) [µM]
O=C(CP(=O)(O)O)NCCc1cccc(Oc2ccccc2)c1	1.5	3	6.2	> 300	> 300	> 300
O=C(CP(=O)(O)O)OCCCc1cccc(Oc2ccccc2)c1	5.7	> 500	> 30	69	86	–
Cc1ccc(-c2ccc(CCCN(O)C(=O)CP(=O)(O)O)cc2)cc1	> 7	4.1	> 30	266	284	–
O=C(O)CC(=O)NCCCc1cccc(Oc2ccccc2)c1	> 7	200	> 30	283	306	306
O=C(CP(=O)(O)O)N(O)CCCc1cccc(Oc2ccccc2)c1	0.32	0.11	30	> 300	> 300	> 300
O=C(CP(=O)(O)O)N(O)CCCc1cccc(Oc2ccc(Cl)c(Cl)c2)c1	0.32	0.042	1.6	> 300	> 300	> 300
O=C(CP(=O)(O)O)NCCCc1cccc(Oc2ccc(Cl)cc2)c1	0.07	0.028	1.1	> 300	> 300	> 300
O=C(CP(=O)(O)O)NCCCc1cccc(Oc2ccc(Cl)c(Cl)c2)c1	0.03	0.04	0.74	> 300	> 300	> 300
O=C(CCCCc1cccc(Oc2ccccc2)c1)CP(=O)(O)O	> 7	28	20	135	191	–
O=C(NO)C(CCCc1cccc(Oc2ccccc2)c1)P(=O)(O)O (stereo not drawn)	4.1	4.2	0.3	> 300	> 300	> 300
CC(C)(C(=O)NCCCc1cccc(Oc2ccccc2)c1)P(=O)(O)O	0.96	> 500	0.52	> 300	> 300	> 300
O=P(O)(O)CS(=O)(=O)NCCCc1cccc(Oc2ccccc2)c1	> 7	> 500	> 30	> 300	> 300	> 300
O=C(CP(=O)([O-])[O-])NCCCc1cccc(Oc2ccccc2)c1.[K+].[K+]	–	0.008	0.53	> 300	> 300	> 300
CN(CCCc1cccc(Oc2ccccc2)c1)C(=O)CP(=O)(O)O	0.91	8.6	1	> 300	> 300	> 300
O=C(CP(=O)(O)O)NCCCc1ccc(-c2ccccc2)cc1	0.81	5	> 30	> 300	> 300	> 300
O=C(CS(=O)(=O)O)NCCCc1cccc(Oc2ccccc2)c1	0.81	15	> 30	> 300	> 300	> 300
O=C(CP(=O)(O)O)NCCCCc1cccc(Oc2ccccc2)c1	5.3	35	> 30	> 300	> 300	> 300
